# Results as given in ChEMBL document CHEMBL4004856, “Synthesis of new heterocyclic compounds based on pyrazolopyridine scaffold and evaluation of their neuroprotective potential in MPP+-induced neurodegeneration” (Eur J Med Chem, 2017).
# Active and inactive are the calls of the source. No cut-off for these calls is given here.
# Key:
# SH-SY5Y [1] = experiment: Neuroprotective activity against MPP+-induced toxicity in human SH-SY5Y cells assessed as increase in cell viability at 10 to 20 uM preincubated for 1 hr followed by MPP+ addition measured up to 24 hrs by MTT assay relative to control; type: functional
# Outline: (§1)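 SH-SY5Y cells seeded 2x10³/well and left to adhere 24 h. Compounds (5–20 μM, DMSO) were added 1 h before 2 mM MPP⁺ for 24 h at 37°C, 5% CO2. Viability was read by MTT (0.5 mg/ml final, 3 h), DMSO solubilisation and absorbance at 570/630 nm, expressed as % of vehicle control. Mean ± SD, n = 5.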
# SH-SY5Y [2] = experiment: Neuroprotective activity against MPP+-induced toxicity in human SH-SY5Y cells assessed as increase in cell viability preincubated for 1 hr followed by MPP+ addition measured up to 24 hrs by MTT assay; type: functional, cell-based; outline: as §1
# SH-SY5Y [3] = experiment: Neuroprotective activity against MPP+-induced toxicity in human SH-SY5Y cells assessed as increase in cell viability at 5 uM preincubated for 1 hr followed by MPP+ addition measured up to 24 hrs by MTT assay relative to control; type: functional; outline: as §1
# SH-SY5Y [4] = experiment: Cytotoxicity against human SH-SY5Y cells assessed as reduction in cell viability up to 20 uM up to 24 hrs by MTT assay; type: cell-based
# Outline: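 SH-SY5Y cells in DMEM with 10% FBS and penicillin/streptomycin at 37°C, 5% CO2, seeded 2x10³ cells/well and left to adhere 24 h. Compounds (5, 10, 20 μM, in DMSO) were added for 3, 6 and 24 h. MTT was then added (0.5 mg/ml final) for 3 h, and formazan was dissolved in DMSO and read at 570/630 nm. Values are relative to vehicle control.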
# SH-SY5Y [5] = experiment: Neuroprotective activity against MPP+-induced toxicity in human SH-SY5Y cells assessed as ratio of Bcl2 to beta-actin protein expression level at 5 uM preincubated for 1 hr followed by MPP+ addition measured up to 12 hrs by Western blot method (reference value: 2.84 +/- 0.02); type: functional
# Outline: (§2)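 SH-SY5Y cells seeded 5x10⁵/well and left to adhere 24 h. Compounds (1 or 5 μM) were added 1 h before 2 mM MPP⁺ for 12 h. Lysates in RIPA-type buffer; 10 μg protein run on 10% SDS gels and blotted to PVDF. Blots were probed with rabbit anti-bax, Bcl-2, Bcl-xl or caspase-3 (cleaved p17/p19) antibodies and detected by chemiluminescence. Densitometry was normalised to β-actin. Mean ± SD, n = 3.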
# SH-SY5Y [6] = experiment: Neuroprotective activity against MPP+-induced toxicity in human SH-SY5Y cells assessed as increase in Bcl2 protein expression level at 1 uM preincubated for 1 hr followed by MPP+ addition measured up to 12 hrs by Western blot method
# SH-SY5Y [7] = experiment: Neuroprotective activity against MPP+-induced toxicity in human SH-SY5Y cells assessed as decrease in caspase-3 activation at 1 uM preincubated for 1 hr followed by MPP+ addition measured up to 12 hrs by Western blot method; type: functional, cell-based; outline: as §2
# SH-SY5Y [8] = experiment: Neuroprotective activity against MPP+-induced toxicity in human SH-SY5Y cells assessed as decrease in Bax protein expression level preincubated for 1 hr followed by MPP+ addition measured up to 12 hrs by Western blot method; type: functional, cell-based; outline: as §2
# SH-SY5Y [9] = experiment: Neuroprotective activity against MPP+-induced toxicity in human SH-SY5Y cells assessed as increase in Bcl2 protein expression level preincubated for 1 hr followed by MPP+ addition measured up to 12 hrs by Western blot method
# SH-SY5Y [10] = experiment: Neuroprotective activity against MPP+-induced toxicity in human SH-SY5Y cells assessed as decrease in caspase-3 activation at 5 uM preincubated for 1 hr followed by MPP+ addition measured up to 12 hrs by Western blot method; type: functional, cell-based; outline: as §2
# SH-SY5Y [11] = experiment: Neuroprotective activity against MPP+-induced toxicity in human SH-SY5Y cells assessed as ratio of Bax to beta-actin protein expression level at 1 uM preincubated for 1 hr followed by MPP+ addition measured up to 12 hrs by Western blot method (reference value: 1.26); type: functional; outline: as §2
# SH-SY5Y [12] = experiment: Neuroprotective activity against MPP+-induced toxicity in human SH-SY5Y cells assessed as ratio of Bax to beta-actin protein expression level at 5 uM preincubated for 1 hr followed by MPP+ addition measured up to 12 hrs by Western blot method (reference value: 1.26); type: functional; outline: as §2
# SH-SY5Y [13] = experiment: Neuroprotective activity against MPP+-induced toxicity in human SH-SY5Y cells assessed as increase in Bcl-xl protein level at 1 uM preincubated for 1 hr followed by MPP+ addition measured up to 12 hrs by Western blot method; type: functional, cell-based; outline: as §2
# SH-SY5Y [14] = experiment: Neuroprotective activity against MPP+-induced toxicity in human SH-SY5Y cells assessed as increase in cell viability at 5 to 10 uM preincubated for 1 hr followed by MPP+ addition measured up to 24 hrs by MTT assay relative to control; type: functional; outline: as §1
# SH-SY5Y [15] = experiment: Neuroprotective activity against MPP+-induced toxicity in human SH-SY5Y cells assessed as increase in cell viability at 20 uM preincubated for 1 hr followed by MPP+ addition measured up to 24 hrs by MTT assay relative to control; type: functional; outline: as §1
# SH-SY5Y [16] = experiment: Neuroprotective activity against MPP+-induced toxicity in human SH-SY5Y cells assessed as increase in Bcl-xl protein level by measuring ratio of Bcl-xl to beta actin level at 5 uM preincubated for 1 hr followed by MPP+ addition measured up to 12 hrs by Western blot method (reference value: 0.27 +/- 0.001); type: functional; outline: as §2
Structure (SMILES),Activity (SH-SY5Y [1]),Activity (SH-SY5Y [2]),Activity (SH-SY5Y [3]),Activity (SH-SY5Y [4]),Ratio (SH-SY5Y [5]),Activity (SH-SY5Y [6]),Activity (SH-SY5Y [7]),Activity (SH-SY5Y [8]),Activity (SH-SY5Y [9]),Activity (SH-SY5Y [10]),Ratio (SH-SY5Y [11]),Ratio (SH-SY5Y [12]),Activity (SH-SY5Y [13]),Activity (SH-SY5Y [14]),Activity (SH-SY5Y [15]),Ratio (SH-SY5Y [16])
Cc1nc2c(c(C)nn2-c2ccccc2)c(C)c1Br,10 - 20%,Dose-dependent effect,20 - 30%,Non-Toxic,,,,,,,,,,,,
CCOC(=O)c1ccc(-c2c(C)nc3c(c(C)nn3-c3ccccc3)c2C)cc1,10 - 20%,Dose-dependent effect,20 - 30%,Non-Toxic,,,,,,,,,,,,
Cc1cccc(-c2c(C)nc3c(c(C)nn3-c3ccccc3)c2C)c1,10 - 20%,Dose-dependent effect,20 - 30%,Non-Toxic,,,,,,,,,,,,
Cc1nc2c(c(C)nn2-c2ccccc2)c(C)c1-c1cccc(C#N)c1,10 - 20%,Dose-dependent effect,20 - 30%,Non-Toxic,,,,,,,,,,,,
Cc1ccc(-c2c(C)nc3c(c(C)nn3-c3ccccc3)c2C)cc1,10 - 20%,Dose-dependent effect,20 - 30%,Non-Toxic,3.62,inactive,Active,Dose-dependent effect,Dose-dependent effect,Active,1.11,0.49 - 1.03,Active,,,
Cc1nc2c(c(C)nn2-c2ccccc2)c(C)c1-c1ccc(C=O)cc1,10 - 20%,Dose-dependent effect,20 - 30%,Non-Toxic,2.63,inactive,Active,Dose-dependent effect,Dose-dependent effect,Active,0.86,0.49 - 1.03,Active,,,
Cc1nc2c(c(C)nn2-c2ccccc2)c(C)c1-c1ccc(F)nc1,,Dose-dependent effect,,Non-Toxic,,,,,,,,,,20 - 30%,10 - 20%,
Cc1ccccc1-c1c(C)nc2c(c(C)nn2-c2ccccc2)c1C,10 - 20%,Dose-dependent effect,20 - 30%,Non-Toxic,,,,,,,,,,,,
Cc1nc2c(c(C)nn2-c2ccccc2)c(C)c1-c1ccc(Cl)cc1,,Dose-dependent effect,,Non-Toxic,0.39,inactive,Active,Dose-dependent effect,Dose-dependent effect,,0.78,0.49 - 1.03,Active,20 - 30%,10 - 20%,
COc1ccc(-c2c(C)nc3c(c(C)nn3-c3ccccc3)c2C)cc1,10 - 20%,Dose-dependent effect,20 - 30%,Non-Toxic,,,,,,,,,,,,
Cc1nc2c(c(C)nn2-c2ccccc2)c(C)c1-c1ccccc1,10 - 20%,Dose-dependent effect,20 - 30%,Non-Toxic,,,,,,,,,,,,
Cc1nc2c(c(C)nn2-c2ccccc2)c(C)c1-c1cccs1,10 - 20%,Dose-dependent effect,20 - 30%,Non-Toxic,4.33,inactive,Active,Dose-dependent effect,Dose-dependent effect,,0.76,0.49 - 1.03,Active,,,
Cc1nc2c(c(C)nn2-c2ccccc2)c(C)c1-c1ccc(C(F)(F)F)cc1,10 - 20%,Dose-dependent effect,20 - 30%,Non-Toxic,0.85,inactive,Active,Dose-dependent effect,Dose-dependent effect,inactive,0.85,0.49 - 1.03,Active,,,0.28
Cc1nc2c(c(C)nn2-c2ccccc2)c(C)c1-c1ccc([N+](=O)[O-])cc1,10 - 20%,Dose-dependent effect,20 - 30%,Non-Toxic,3.22,inactive,Active,Dose-dependent effect,Dose-dependent effect,inactive,0.75,0.49 - 1.03,Active,,,
Cc1nc2c(c(C)nn2-c2ccccc2)c(C)c1-c1ccc(N(C)C)cc1,10 - 20%,Dose-dependent effect,20 - 30%,Non-Toxic,,,,,,,,,,,,
